# Columns and labels:
# [1] = Half life in cynomolgus monkey at 1 mg/kg, iv; type: ADME, organism-based, Macaca fascicularis; details: in vivo
# Summary of the method: (§1)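 Rats, dogs and cynomolgus monkeys, n = 3: parent 1 mg/kg i.v. in PEG400:DMAC:water (70:5:25), or phosphate prodrug 10 mg/kg oral in Methocel:Tween80:water (0.5:0.1:99.4); plasma parent compound, Cmax, Tmax, AUC0-∞, half-life, clearance, Vss and bioavailability derived.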
# Homo sapiens = organism: Homo sapiens; test: Inhibition of sodium channel (unknown origin) at 10 uM and 4 Hz
# L-type calcium channel = L-type calcium channel (Homo sapiens, UniProt O60840+Q01668+Q13698+Q13936); test: Inhibition of L-type calcium channel (unknown origin) at 10 uM
# Summary of the method: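 In vitro ion-channel inhibition measured at 10 µM against hERG, Na (4 Hz) and L-type Ca channels; read-out is percent inhibition.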
# Rattus norvegicus [2] = test: Toxicity in DIO Sprague-Dawley rat assessed as biliary lesion formation at 10 mg/kg, po qd for 4 days; type: organism-based; details: in vivo, 96 h
# Rattus norvegicus [3] = test: Antiobesity activity in pair-fed DIO Sprague-Dawley rat model assessed as reduction in caloric intake at 1 mg/kg, po qd for 28 days relative to vehicle control; type: functional; design: scale not given: the % may be the effect or the level left
# Summary of the method: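 Obese male SD rats on diet-induced obesity, 8/group, dosed orally once daily for 28 days with phosphate prodrug (0.03–3 mg/kg parent) in 14% propylene glycol/1% Tween/85% water; rimonabant 10 mg/kg control; pair-fed groups matched to 1 and 3 mg/kg intake; body weight and food measured daily, % change versus vehicle.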
# Cytochrome P450 2C8 = biological target: T1, Cytochrome P450 2C8 (Homo sapiens, UniProt P10632); test: Inhibition of CYP2C8 (unknown origin); type: ADME
# T1 sequence (P10632 whole entry): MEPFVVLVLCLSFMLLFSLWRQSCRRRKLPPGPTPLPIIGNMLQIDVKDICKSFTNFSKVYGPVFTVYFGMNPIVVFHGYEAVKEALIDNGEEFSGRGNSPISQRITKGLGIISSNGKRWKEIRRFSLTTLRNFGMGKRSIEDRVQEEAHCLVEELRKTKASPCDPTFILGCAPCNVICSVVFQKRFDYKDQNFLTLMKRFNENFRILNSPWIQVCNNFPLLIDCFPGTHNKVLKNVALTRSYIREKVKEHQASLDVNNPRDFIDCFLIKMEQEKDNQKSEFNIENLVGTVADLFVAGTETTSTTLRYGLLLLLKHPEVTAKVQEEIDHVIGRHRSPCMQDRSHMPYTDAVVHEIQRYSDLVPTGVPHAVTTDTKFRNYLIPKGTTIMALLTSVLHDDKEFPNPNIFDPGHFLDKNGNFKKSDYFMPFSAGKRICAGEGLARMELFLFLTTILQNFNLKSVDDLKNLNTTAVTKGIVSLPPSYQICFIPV
# Summary of the method: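 CYP1A2, 2C8, 2C9, 2C19, 2D6 and 3A4 tested for inhibition, with 40 µM as the top tested limit.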
# [4] = Clearance in dog at 1 mg/kg, iv; type: ADME, organism-based, Canis lupus familiaris; details: in vivo; summary of the method: as §1
smiles,measurement,setting,value
COc1cc(-n2cnc3cc(-c4ccc(Cl)cc4)sc3c2=O)ccc1OCC1(O)CC(F)(F)C1,half-life,[1],2220 min
same,inhibition,Homo sapiens,21%
same,inhibition at 10 µM,L-type calcium channel,15%
same,Activity,Rattus norvegicus [2],Non-Toxic
same,Activity,Rattus norvegicus [3],14.3%
same,INH,Cytochrome P450 2C8,> 40 µM
same,clearance,[4],6.9 mL/min/kg

# From ChEMBL document CHEMBL3856239, “Synthesis and Antiobesity Properties of 6-(4-Chlorophenyl)-3-(4-((3,3-difluoro-1-hydroxycyclobutyl)methoxy)-3-methoxyphenyl)thieno[3,2-d]pyrimidin-4(3H)-one (BMS-814580): A Highly Efficacious Melanin Concentrating Hormone Receptor 1 (MCHR1) Inhibitor” (J Med Chem, 2016)
